The target of data set [1] is T1, Estrogen receptor (Homo sapiens) (UniProt P03372).
T1 sequence (whole entry): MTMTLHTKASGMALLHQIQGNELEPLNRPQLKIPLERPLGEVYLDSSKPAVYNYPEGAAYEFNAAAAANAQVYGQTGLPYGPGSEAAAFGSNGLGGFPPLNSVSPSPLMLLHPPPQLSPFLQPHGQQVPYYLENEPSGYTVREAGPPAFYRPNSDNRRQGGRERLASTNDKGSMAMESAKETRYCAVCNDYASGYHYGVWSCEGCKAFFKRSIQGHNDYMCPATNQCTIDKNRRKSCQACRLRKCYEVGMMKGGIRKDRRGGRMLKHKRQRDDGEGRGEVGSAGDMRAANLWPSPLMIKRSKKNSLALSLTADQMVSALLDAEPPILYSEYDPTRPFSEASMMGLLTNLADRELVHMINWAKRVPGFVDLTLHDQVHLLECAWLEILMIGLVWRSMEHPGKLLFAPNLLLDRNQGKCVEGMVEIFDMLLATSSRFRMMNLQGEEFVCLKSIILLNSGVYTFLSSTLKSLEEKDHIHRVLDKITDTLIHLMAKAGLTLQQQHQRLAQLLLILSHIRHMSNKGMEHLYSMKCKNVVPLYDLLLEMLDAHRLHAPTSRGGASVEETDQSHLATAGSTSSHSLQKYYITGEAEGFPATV
In words: Covalent antagonist activity at ERalpha receptor in human ishikawa cells assessed as suppression of E2-stimulated PGR expression at 0.25 to 10 uM measured after 3 days by RT-PCR analysis. The data set is classed as cell-based. The settings on record: filed as antagonist, dose 0.25-10 µM, time 3.0 day. In a few lines:
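Ishikawa cells stimulated with E2 and exposed 3 days to compound at 0.25, 0.5, 1 and 10 µM. PGR mRNA quantified by SYBR Green real-time PCR, normalised to GAPDH, ΔΔCT method.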

Data set [2] has as its system MCF7. In words: Cell cycle arrest in human MCF7 cells assessed as accumulation at G0/G1 phase at 5 uM measured after 48 hrs by propidium iodide staining based flow cytometric analysis (reference value: 24.44%). In kind it is functional. In general terms: Flow cytometry measures light scatter and fluorescence of single cells or particles in a stream.
The subject of data set [3] is MCF7. In words: Induction of apoptosis in human MCF7 cells assessed as necrotic cells at 10 uM incubated for 24 hrs by AnnexinV-FITC/propidium iodide staining based flow cytometric analysis (reference value: 0.4%). The data set is classed as functional.
Data set [4] in a line: Intrinsic clearance in rat. In kind it is ADME.
In data set [5] the test system is MCF7. In words: Downregulation of ERalpha expression in human MCF7 cells at 0.5 uM incubated for 24 hrs by Western blot assay. The data set is classed as functional, cell-based. Summed up: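 MCF-7 cells were kept in phenol red-free DMEM/F12 with 10% serum for 72 h before plating, then treated at 125, 250 and 500 nM for 24 h. Cells were lysed in RIPA buffer, protein was measured by BCA, and equal amounts were run on 10% SDS-PAGE and transferred to PVDF. ERα band intensity was normalized to GAPDH in each repeat.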
For orientation: Immunoblotting shows a protein as a band on a membrane.

Data set [6] has as its system MCF7. Kind of data set: Induction of apoptosis in human MCF7 cells assessed as early apoptotic cells at 1 uM incubated for 24 hrs by AnnexinV-FITC/propidium iodide staining based flow cytometric analysis (reference value: 0.8%). The data set is classed as functional.
Data set [7] is described as follows: Lipophilicity, logD of compound. In kind it is physicochemical. The following applies: octanol/water.
The subject of data set [8] is MCF7. Kind of data set: Cell cycle arrest in human MCF7 cells assessed as accumulation at G0/G1 phase at 10 uM measured after 48 hrs by propidium iodide staining based flow cytometric analysis (reference value: 24.44%). The data set is classed as functional.
Data set [9] is described as follows: Half life in rat plasma. In kind it is ADME, cell-free.
In data set [10] the test system is MCF7. In words: Cell cycle arrest in human MCF7 cells assessed as accumulation at S phase at 10 uM measured after 48 hrs by propidium iodide staining based flow cytometric analysis (reference value: 63.32%). The data set is classed as functional.
The test system of data set [11] is MCF7. Kind of data set: Induction of apoptosis in human MCF7 cells assessed as live cells at 5 uM incubated for 24 hrs by AnnexinV-FITC/propidium iodide staining based flow cytometric analysis (reference value: 98.1%). In kind it is functional.
Data set [12] relates to MCF7. In words: Cell cycle arrest in human MCF7 cells assessed as accumulation at G2/M phase at 10 uM measured after 48 hrs by propidium iodide staining based flow cytometric analysis (reference value: 12.24%). The data set is classed as functional.
In data set [13] the test system is MCF7. Kind of data set: Cell cycle arrest in human MCF7 cells assessed as accumulation at G2/M phase at 5 uM measured after 48 hrs by propidium iodide staining based flow cytometric analysis (reference value: 12.24%). The data set is classed as functional.
Data set [14] has as its target T1, Estrogen receptor (Homo sapiens). Kind of data set: Covalent antagonist activity at ERalpha in human MCF7 cells assessed as decrease in estradiol-induced GREB1 mRNA expression level at 0.25 to 10 uM measured after 24 hrs by RT-PCR analysis. The data set is classed as cell-based. The following applies: filed as antagonist, dose 0.25-10 µM. In a few lines: (§1)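 MCF-7 cells stimulated with estradiol, then co-incubated 24 h with compound at 0.25, 0.5, 1 and 10 µM. RNA was reverse-transcribed and GREB1 or TFF1 measured by SYBR Green qPCR: 95 °C 10 min, then 40 cycles of 95 °C 5 s, 60 °C 60 s, 95 °C 15 s. Normalised to GAPDH, ΔΔCT method.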

For data set [15] the target is unchanged. Kind of data set: Covalent antagonist activity at ERalpha in human MCF7 cells assessed as decrease in estradiol-induced TFF1 mRNA expression level at 0.25 to 10 uM measured after 24 hrs by RT-PCR analysis. The data set is classed as cell-based. The settings on record: filed as antagonist, dose 0.25-10 µM. Summed up: as §1
Data set [16] deals with T2, Estrogen receptor (Homo sapiens, UniProt P03372).
T2 sequence (P03372 whole entry): T1 sequence (whole entry)
Kind of data set: Induction of ERalpha activity in human ishikawa cells assessed as induction of cell proliferation at 156 to 5000 nM measured after 3 days. In kind it is cell-based. The settings on record: 72 h, 5 µM, dose 156-5000 nM, time 3 day.

Data set [17] concerns MCF7. In words: Antiproliferative activity against human MCF7 cells assessed as reduction in cell growth incubated for 48 hrs by CCK8 assay. The data set is classed as functional, cell-based. The following applies: MCF7, 48 h. Summed up: (§2)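 CCK-8 viability assay. Cells seeded at 4000/well in 10% FBS medium for 24 h, then given compound diluted from DMSO stocks into 2% FBS medium at 100, 50, 25, 12.5, 6.25 and 3.125 µM (0.1% DMSO final). After 48 h, CCK-8 was added (0.5 mg/mL) for 2 h at 37 °C and OD450 read. Triplicates; IC50 fitted from mean viability.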
(In general: Tetrazolium assays rely on reduction of a dye to a coloured formazan, in cell work by metabolically active cells.)

The nature of data set [18]: Half life in rat liver microsomes. The data set is classed as ADME, Microsome.
For data set [19], the system named is MCF7. Kind of data set: Induction of apoptosis in human MCF7 cells assessed as live cells at 10 uM incubated for 24 hrs by AnnexinV-FITC/propidium iodide staining based flow cytometric analysis (reference value: 98.1%). In kind it is functional.
For data set [20], the system named is MDA-MB-231. In words: Antiproliferative activity against human MDA-MB-231 cells assessed as reduction in cell growth incubated for 48 hrs by CCK8 assay. In kind it is functional, cell-based. The following applies: MDA-MB-231, 48 h. Summed up:
as §2

The subject of data set [21] is MCF7. Kind of data set: Induction of apoptosis in human MCF7 cells assessed as necrotic cells at 1 uM incubated for 24 hrs by AnnexinV-FITC/propidium iodide staining based flow cytometric analysis (reference value: 0.4%). In kind it is functional.
The subject of data set [22] is Ishikawa. In words: Antiproliferative activity against human Ishikawa cells assessed as reduction in cell growth incubated for 48 hrs by CCK8 assay. The data set is classed as functional, cell-based. In a few lines:
as §2

In data set [23] the test system is MCF7. In words: Induction of apoptosis in human MCF7 cells assessed as live cells at 1 uM incubated for 24 hrs by AnnexinV-FITC/propidium iodide staining based flow cytometric analysis (reference value: 98.1%). In kind it is functional.
Data set [24] deals with MCF7. Kind of data set: Induction of apoptosis in human MCF7 cells assessed as necrotic cells at 5 uM incubated for 24 hrs by AnnexinV-FITC/propidium iodide staining based flow cytometric analysis (reference value: 0.4%). The data set is classed as functional.

Calls of active or inactive are those of the source.

On to `O=C(/C=C/CNCCOc1ccc(Oc2c(-c3ccc(F)cc3)sc3cc(O)ccc23)cc1)N1CCC1`, for which the inhibition entry in data set [1] and in [5] was “Active” each time. The Activity in [2] amounted to 37.54%; in data set [3] it was 0.5%; in data set [6], 0.8%; in data set [8] it was 42.95%; in data set [10] it was 38.75%; in data set [11] it was 87.9%. In addition, the Activity is on record as 18.3% in data set [12]; 15.48% in data set [13]; “Not Active” in data set [16]; 73.6% in [19]; 0.2% in data set [21]; 97.8% in data set [23]. Further, in data set [24], the Activity is reported as 0.4%. The compound also gave a CLint scaled in [4] of 65.1 mL/min/kg. Also, the logD in [7] came to 1.67. Moreover, the half-life in [9] came out at 17 h; in data set [18] it was 0.636 h. The inhibition result in data set [14] and in [15] was “Dose-Dependent Effect” throughout. In addition, the results for the IC50 in data set [17], in data set [20] and in [22] were 7.34 µM, greater than 50 µM and 6.56 µM, respectively.

As a reminder, the CLint scaled is the rate of metabolic loss divided by the concentration. Higher therefore signals faster metabolism. The logD is the decadic logarithm of the distribution of all forms, ionised or not, between an organic phase and buffer at a given pH. The term half-life denotes the time needed for the level to fall by half in the phase considered. As usually defined, the IC50 is the concentration that gives 50% inhibition.

Source of the values: ChEMBL document CHEMBL4837222, “Design and synthesis of novel benzothiophene analogs as selective estrogen receptor covalent antagonists against breast cancer” (Eur J Med Chem, 2021).
